Screens from PubChem.
Rows were chosen to be rich in hits. Some 4.1% of all compounds tested hit in one or more screens of this group.
KCNK3 block: human KCNK3 channel inhibition, primary screen | CHO-KCNK3 thallium flux, FluxOR fluorescence; stronger effect = lower value | B-score at 10 µM | 0.84% of 340,000 active;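 active means B-score under library mean minus 4 SD, starting fluorescence ratio at most library mean plus 5 SD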;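 further: more negative B-score means stronger inhibition of thallium flux through KCNK3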
Target sequence (O14649 whole entry, looked up): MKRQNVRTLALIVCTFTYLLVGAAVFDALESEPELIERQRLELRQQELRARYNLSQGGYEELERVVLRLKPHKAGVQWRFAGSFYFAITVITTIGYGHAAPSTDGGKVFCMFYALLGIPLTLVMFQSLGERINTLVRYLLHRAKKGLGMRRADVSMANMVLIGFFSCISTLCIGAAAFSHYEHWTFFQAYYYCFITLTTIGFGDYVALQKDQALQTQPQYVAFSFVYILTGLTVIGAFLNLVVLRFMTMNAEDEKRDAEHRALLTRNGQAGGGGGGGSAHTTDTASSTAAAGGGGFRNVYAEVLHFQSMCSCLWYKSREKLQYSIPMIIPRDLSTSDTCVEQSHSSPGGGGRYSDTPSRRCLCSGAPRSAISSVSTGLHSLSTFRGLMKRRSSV
Cl transport mod: KCC2 (human) Cl- transport modulation | B-score of Tl+ flux slope (higher = more flux/activation; lower = inhibition) at 10 µM | Q9H2X9 | KCC2 cells, thallium flux FluoZin-2 fluorescence | AID 1456 | 2.2% of 190,000 active;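 active means thallium flux slope and its plate-corrected score both differing from the plate sample mean at a set confidence after two filtering rounds, in either direction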;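 further: slope of fluorescence scaled to starting intensity during 10 to 20 s after thallium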
KCNQ1 pot: potentiators or activators of human KCNQ1 potassium channel; AID 2648; P51787; CHO-K1 KCNQ1, thallium flux FluxOR fluorescence; stronger effect = higher value; B-score at 10 µM; 0.35% of 310,000 active;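 active means fluorescence ratio B-score, a plate-corrected score, at least three library SD, with initial intensity B-score within 5 SD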
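Medium – assay buffer, equal DMSO in all wells · Material – CHO-K1 cell line with stable KCNQ1 potassium channel expression · Signal – kinetic FluxOR thallium fluorescence, 10-s 1-Hz baseline, 110-s post-stimulus read · Compound – single concentration per compound, DMSO matched to controls · Schedule – 37 °C overnight plating, 90-min dark dye load, 20-min compound pretreatment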
hERG protect: hERG (human) protection from proarrhythmic block; CHO-hERG, FluxOR thallium flux, dofetilide IC70 present; activation (rescue from dofetilide block), less the hit threshold, % at 10 µM; 0.51% of 310,000 active;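 active means activation above the mean of controls blocked by dofetilide plus 5 SD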;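 further: thallium influx through hERG after potassium depolarization seen as dye fluorescence rise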
KCNK9 block: inhibitors of human KCNK9 two-pore domain potassium channel; AID 488922; Q9NPC2; 1.2% of 310,000 active; B-score at 10 µM; HEK293 KCNK9, FluxOR thallium flux fluorescence; stronger effect = lower value;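 active means ratio B-score over 3 SD below the library mean, with starting fluorescence within 5 SD of its mean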;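 further: negative B-score means less thallium flux so channel inhibition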
KCNQ1 block: blocks the human KCNQ1 potassium channel. CHO-K1 KCNQ1, FluxOR thallium flux fluorescence; stronger effect = higher value. 1.3% of 310,000 active. P51787. B-score at 10 µM;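 active means compounds whose thallium flux B-score, printed positive for inhibition, exceeds three library SD while starting fluorescence stays within three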;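 further: channel opened by potassium depolarization with thallium stimulus after 20 min compound exposure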
KCNK9 block conf: confirmation of human KCNK9 potassium channel inhibitors. HEK293 KCNK9 cells, FluxOR thallium flux fluorescence. AID 492992. 43% of 4,900 active. shares compounds with KCNK9 block. inhibition, % at 10 µM;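 active means thallium signal inhibited by more than 5 SD of the compound-free buffer control wells, on both duplicate plates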;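 further: 0% = assay buffer control wells without compound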
Kir21 sel: selectivity of KCNK9 modulators against mouse Kir2.1 | 4% of 4,900 active | Kir2.1 cells, FluxOR thallium flux fluorescence | AID 492993 | inhibition, % at 10 µM | shares compounds with KCNK9 block;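 active means thallium signal drop more than 5 SD beyond the mean of the no-compound control wells, seen in both duplicate plates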;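 further: signal is fluorescence rise after thallium addition divided by baseline fluorescence; plate controls were assay buffer only for no effect and full block by chlorpromazine control for full effect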
HEK293 Tl ctr: non-induced cell nonspecific activity of KCNK9 modulators; shares compounds with KCNK9 block; non-induced KCNK9-HEK293, FluxOR thallium flux; inhibition, % at 10 µM; 40% of 4,900 active;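 active means thallium signal drop beyond 5 SD of the untreated control mean, on both duplicate plates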;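 further: plate controls were buffer only IC0 wells for no effect and SID17386958 at its maximal inhibitory level for full effect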
Starred values were filed as active, the others as inactive; i = inactive; x = no result shown; ! = a repeat was not active.

SMILES | KCNK3 block | Cl transport mod | KCNQ1 pot | hERG protect | KCNK9 block | KCNQ1 block | KCNK9 block conf | Kir21 sel | HEK293 Tl ctr
Cc1ccc(S(=O)(=O)NCC(=O)OCC(=O)N(C)C2CCS(=O)(=O)C2)cc1 (configuration not stated) | i | x | i | -4.9 | i | i | x | x | x
Cc1ccc(S(=O)(=O)N[C@H](C(=O)NC2CCC(C)CC2)C(C)C)cc1 (some centres not stated) | i | x | x | x | x | x | x | x | x
COc1ccc(S(=O)(=O)N2CCN(c3ccc(C)cc3C)CC2)cc1OC | i | -2.03 | i | -8.1 | i | i | x | x | x
CC(C)c1nc(C(=O)N2CCCC(N3CCN(c4cccc(Cl)c4)CC3)C2)cs1 (configuration not stated) | i | x | i | -7.1 | i | i | i | i | i
COc1ccccc1Cc1nnc(NC(=O)C2CCN(C(=O)c3ccco3)CC2)s1 | i | x | i | -8.7 | i | i | x | x | x
C#CCSc1nc(-c2ccccc2)cc(C(F)(F)F)c1C#N | i | x | i | -9.2 | -13.9* | i | 37.0%* | i | 26.5%*
Cc1ccc(S(=O)(=O)N2CCOCC2)cc1NC(=O)CNC(C)c1ccccc1 (configuration not stated) | i | x | x | x | x | x | x | x | x
c1ccc2c(c1)OCC(c1csc3ncnc(N4CCCCC4)c13)O2 (configuration not stated) | i | 0.0205 | i | -7.7 | -13.2* | i | 44.5%* | i | 32.5%*
Cc1ccc(C)c(S(=O)(=O)N2CCN(C(=O)Cc3sc(C)nc3-c3ccc(F)cc3)CC2)c1 | i | x | x | x | x | x | x | x | x
Cc1ccc(S(=O)(=O)N(Cc2ccccc2)c2ccccc2C(=O)Nc2ccccc2C(=O)NCc2ccco2)cc1 | i | 0.131 | i | -7.7 | -9.61* | 8* | i | i | 34.0%*
CN(C(=O)CSc1nnnn1C)C1(C#N)CCCCC1 | i | x | x | x | x | x | x | x | x
CCO[C@@H]1OC(C(=O)N2CCOCC2)=C[C@H](C(C)(C)C)[C@H]1CCCO | i | x | i | -3.6 | i | i | x | x | x
CC(C)OC(=O)c1cccc(C(=O)Nc2cccc(NC(=O)c3cccc(C(=O)OC(C)C)n3)n2)n1 | i | -0.962 | i | -13.1 | -13.2* | i | 64.5%* | i | i
CC1=CC2=NC(=O)/C(=C\c3cccn3CCOc3cc(C)ccc3C)C(=N)N2O1 | i | -0.786 | i | -10.5 | -8.8* | i | 66.5%* | i | 29.0%*
CC(=O)N1CCCc2cc(S(=O)(=O)N3CCCC(C(=O)N4CCN(c5ccccc5)CC4)C3)ccc21 (configuration not stated) | i | x | i | -14.2 | i | i | x | x | x
CCCCN1C(=O)c2cccc3cc(O)cc(c23)C1=O | i | x | i | -1.4 | i | i | x | x | x
CCN(C[C@H]1N[C@@](CC)(C(=O)OC)[C@H]2C(=O)N(Cc3ccccc3)C(=O)[C@@H]12)S(=O)(=O)c1ccc(F)cc1 | i | x | x | x | x | x | x | x | x
COc1ccc(COC(=O)Nc2cn(C)nc2C(F)(F)F)cc1 | i | 0.922 | i | -9.6 | i | i | x | x | x
CN(C)S(=O)(=O)c1cccc(NC(=S)N/N=C/c2ccc(O)c(O)c2O)c1 | i | -1.69 | i | -17.5 | i | i | x | x | x
Cc1ccc(NC(=O)c2ccc(OCc3c(C)noc3C)cc2)nc1 | i | x | x | x | x | x | x | x | x
Cc1ccc(C(=O)N2CCCC(N3CCN(c4cccc(C(F)(F)F)c4)CC3)C2)s1 (configuration not stated) | i | x | i | -13.1 | i | i | i | i | i
O=C(O)c1cc(NS(=O)(=O)c2cccc3ccccc23)ccc1O | i | 0.0247 | i | -2.3 | i | i | x | x | x
Cc1ccccc1-n1ncc2c(SCC(=O)N3c4ccccc4CC3C)ncnc21 (configuration not stated) | i | x | i | -6.8 | i | i | i | i | i
c1ccc(C2CCCN(Cc3nc(CC4CC4)no3)CC2)cc1 (configuration not stated) | i | -0.0334 | i | -11.8 | i | i | i | i | i
Cc1ccnc(NC(=O)C2CCN(S(=O)(=O)c3ccc(C)c(C)c3)CC2)c1 | i | x | i | -14.3 | i | i | x | x | x
SMILES | KCNK3 block | Cl transport mod | KCNQ1 pot | hERG protect | KCNK9 block | KCNQ1 block | KCNK9 block conf | Kir21 sel | HEK293 Tl ctr
CC1C(=O)CC(c2ccccc2)NC1c1ccccc1 (configuration not stated) | i | -0.589 | i | -6.3 | i | i | x | x | x
CC1CC(Nc2ccccc2)c2ccccc2N1C(=O)c1ccncc1 (configuration not stated) | i | -0.889 | i | -8.9 | i | i | x | x | x
Cc1ccccc1OCc1n(CC(=O)OC2CC(C)CCC2C(C)C)c2ccccc2[n+]1C (configuration not stated) | -12.9* | -0.961 | i | -29.8 | -16.7* | 8*! | 70.0%* | 78.0%*! | i
NC(=O)N=Nc1c(O)n(Cc2ccccc2)c2ccc(Br)cc12 | i | x | i | -2.4 | i | i | x | x | x
CCCC(=O)Nc1sc2c(c1C(=O)OCC)CC(C)(C)OC2 | i | x | i | -14.4 | i | i | x | x | x
CC[C@]1(C(=O)OC)[C@H]2C(=O)N(C)C(=O)[C@H]2[C@H]2CN=C(SCc3ccc(C(=O)OC)cc3)N21 | i | x | x | x | x | x | x | x | x
Cc1ccc(CN(C)C(=O)c2c(C)nn(-c3ccccc3)c2C)cc1 | i | x | i | 0.0 | i | i | i | i | i
S=C(Nc1ccc(Oc2ccccc2)cc1)NC1CCCCCC1 | i | -1.18 | i | -11.7 | i | i | x | x | x
Clc1ccc(/C=N/NC(=Nc2ccccc2)c2ccccn2)c(Cl)c1 | i | x | i | -7.5 | i | i | i | i | i
CCn1c(CC(=O)Nc2ccccc2F)nnc1SCC(=O)NC1CCCC1 | i | x | i | -7.6 | i | i | x | x | x
CC(C)=CCOc1ccc([C@@H]2COc3c(ccc4c3C=CC(C)(C)O4)C2)c(O)c1 | i | x | i | -16.1 | i | i | x | x | x
Cc1ccccc1N1CCN(C2CCCN(C(=O)c3ccc(Cl)s3)C2)CC1 (configuration not stated) | i | x | i | -10.7 | i | i | i | i | i
Cc1cnc(NC(=O)c2cccs2)s1 | i | x | i | -6.4 | i | i | x | x | x
O=S(=O)(c1ccc(Cl)s1)N1CCN(CCc2ccccc2)CC1 | i | x | i | -7.4 | i | i | i | i | i
